# sPLA2-III inh: Blocks human group III sPLA2 activity; QFRET BODIPY PC-A2 liposome hydrolysis, fluorescence; inhibition, % at 12.2 µM; hit rate 0.56% among 370,000; AID 743126;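 active = inhibition above mean plus 3 SD of compounds lying within the high and low control bounds, cut at about 19% in these data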;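 also: 0% = median of test compound wells and 100% = no enzyme DMSO wells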
# Target sequence (Q9NZ20 whole entry, looked up): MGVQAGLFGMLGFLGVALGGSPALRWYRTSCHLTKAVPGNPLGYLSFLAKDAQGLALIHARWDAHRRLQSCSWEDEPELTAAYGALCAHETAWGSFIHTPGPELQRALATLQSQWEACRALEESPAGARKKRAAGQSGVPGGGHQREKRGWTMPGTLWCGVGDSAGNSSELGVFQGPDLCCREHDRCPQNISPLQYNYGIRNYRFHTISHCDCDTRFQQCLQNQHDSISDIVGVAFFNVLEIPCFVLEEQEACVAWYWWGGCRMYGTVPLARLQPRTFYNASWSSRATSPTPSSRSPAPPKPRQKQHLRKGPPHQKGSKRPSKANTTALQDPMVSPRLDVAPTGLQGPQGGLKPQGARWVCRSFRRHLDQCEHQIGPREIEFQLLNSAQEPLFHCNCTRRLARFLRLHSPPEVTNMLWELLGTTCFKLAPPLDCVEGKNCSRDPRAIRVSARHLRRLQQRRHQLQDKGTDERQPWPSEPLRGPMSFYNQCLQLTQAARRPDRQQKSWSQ
# M18AAP inhibitor: PfM18AAP enzyme inhibition; inhibition, % at 7.35 µM; hit rate 1.2% among 290,000; recombinant PfM18AAP, H-Glu-NHMec fluorogenic cleavage;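 active = inhibition above the campaign mean inhibition over all tested compounds plus 3 SD, cut at about 28% in these data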;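 also: 0% = plate median of test compound wells and 100% = 2 mM ZnCl2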
# IMP-1 inh-1: inhibitors of Pseudomonas aeruginosa IMP-1 metallo-beta-lactamase; purified IMP-1, nitrocefin hydrolysis, epi-absorbance fluorescence; inhibition, % at 5.6 µM; hit rate 0.45% among 290,000; AID 1556;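 active = inhibition above the mean plus 3 SD of all compounds in the same screening run, cut at about 4.5% in these data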;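 also: 0% = IMP-1 with DMSO and 100% = DMSO wells lacking enzyme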
#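 System – purified recombinant IMP-1 beta-lactamase · Input – IMP-1 dispensed at 0.2 nM · Timing – 15 min preincubation plus 25 min reaction at 25 °C · Signal – Epi-absorbance fluorescence, 480 nm excitation, 530 nm emission · Measure – percent IMP-1 inhibition derived from blank-referenced optical density · Controls – Enzyme-plus-DMSO low control, enzyme-free DMSO high control · Replication – singlicate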
# VIM-2 inhibitor: inhibitors of Pseudomonas aeruginosa VIM-2 metallo-beta-lactamase; purified VIM-2, nitrocefin hydrolysis, epi-absorbance fluorescence; inhibition, % at 5.6 µM; hit rate 0.89% among 290,000;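 active = inhibition above the mean of all tested compounds plus 3 SD, cutoff set per screening run, cut at about 7.5% in these data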;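 also: red hydrolysis product quenches plate fluorescence so inhibitors raise well fluorescence; 0% = enzyme with DMSO and 100% = DMSO without enzyme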
# IMP-1 inh-2: blocks IMP-1 metallo-beta-lactamase in VIM-2 selectivity screen | shares compounds with VIM-2 inhibitor | purified IMP-1, nitrocefin hydrolysis, epi-absorbance fluorescence | inhibition, % at 5.6 µM | 1,300 tested, under 10 active | AID 1856; call rule not given here;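 also: 0% = enzyme with vehicle and 100% = vehicle without enzyme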
# VIM-2 FRET inh: inhibits VIM-2 in FRET assay to exclude epi-absorbance artifacts; shares compounds with VIM-2 inhibitor; hit rate 23% among 1,300; purified VIM-2, CCF2 FRET substrate hydrolysis; inhibition, % at 5.6 µM;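 active = inhibition above the mean of all tested compounds plus 3 SD, cut at about 19% in these data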;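 also: 0% = VIM-2 plus DMSO and 100% = no enzyme wells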
# TEM-1 inh: blocks E. coli TEM-1 beta-lactamase in VIM-2 selectivity screen; shares compounds with VIM-2 inhibitor; Purified TEM-1, nitrocefin hydrolysis, epi-absorbance fluorescence; inhibition, % at 5.6 µM; hit rate 3% among 1,300;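 active = inhibition above that campaign's mean inhibition plus 3 SD, cut at about 0.46% in these data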;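 also: 0% = TEM-1 with DMSO and 100% = TEM-1 with 100 µM potassium clavulanate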
# Target sequence (P62593 whole entry, looked up): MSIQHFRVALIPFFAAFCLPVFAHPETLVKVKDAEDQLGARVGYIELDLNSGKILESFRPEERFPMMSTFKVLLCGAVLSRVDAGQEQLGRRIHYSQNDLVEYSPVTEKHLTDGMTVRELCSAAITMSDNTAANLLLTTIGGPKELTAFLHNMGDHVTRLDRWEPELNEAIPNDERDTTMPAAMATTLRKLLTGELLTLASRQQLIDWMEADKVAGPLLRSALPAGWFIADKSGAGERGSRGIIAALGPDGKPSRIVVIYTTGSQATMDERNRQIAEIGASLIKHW
# VIM-2 inh conf: confirmation of P. aeruginosa VIM-2 metallo-beta-lactamase inhibitors | inhibition, % at 5.6 µM | purified VIM-2, nitrocefin hydrolysis, epi-absorbance | hit rate 96% among 1,300 | shares compounds with VIM-2 inhibitor;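 active = inhibition of the VIM-2 beta-lactamase enzyme above about 11% from the earlier first-round screen, limit read from the data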;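 also: 0% = VIM-2 with DMSO and 100% = buffer wells without enzyme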
# Numbers without * were called inactive; / = not tested or not shown. Sampled rows, rich in hits. Any-hit rate of the full collection: about 2.4%.
SMILES,sPLA2-III inh,M18AAP inhibitor,IMP-1 inh-1,VIM-2 inhibitor,IMP-1 inh-2,VIM-2 FRET inh,TEM-1 inh,VIM-2 inh conf
CCN(CC)c1ccc(-c2nn3c(-c4ccccc4OC)nnc3s2)cc1,/,0.1,-3.5,13.3*,-3.5,-9.4,-8.2,0.9
CCOC(=O)c1sc2nc(C)nc(NCc3ccccc3OC)c2c1C,0.6,2.8,-1.6,1.2,/,/,/,/
CCOC(=O)c1sc2nc(C)nc(NC3CCC(O)CC3)c2c1C (stereo not given),0.8,-3.5,-1.3,23.4*,-2.9,-2.3,-4.5,32.0*
CCN(CC)CCCNC(=O)c1cc2c(Cl)nc3ccccc3c2s1,-9.1,5.1,-0.9,22.1*,-1.8,6.1,-5.6,32.4*
O=C1CCC[C@H]2Cc3nc4cc5c(cc4cc3C[C@]23CCCN13)OCO5,1.3,/,/,/,/,/,/,/
Cc1nc(Nc2ccncc2)c2oc3ccccc3c2n1,4.9,-0.8,0.1,44.8*,-3.1,-2.2,-5.7,56.6*
CCSc1nccc(-c2nn(-c3ccc(C)cc3)ccc2=O)n1,-2.4,8.7,0.2,28.1*,-1.2,4.0,0.3,39.0*
O=C(NC(=S)NCC1CCCO1)c1ccccc1Br (stereo not given),12.1,-11.9,-1.2,27.9*,-3.0,52.0*,-4.3,36.0*
COc1ccc(OC)c(C2/C(=C(/O)c3ccc(C)cc3)C(=O)C(=O)N2Cc2ccco2)c1 (stereo not given),1.5,2.7,-2.3,21.2*,-2.7,55.5*,-5.5,45.1*
CC(NC(=O)CCNS(=O)(=O)c1cccc2nonc12)c1ccccc1 (stereo not given),0.4,2.5,-5.2,-3.3,/,/,/,/
CN(C)CCN1CCc2ccccc21,-3.5,-0.7,-5.9,23.4*,-3.1,-4.2,-6.0,10.9*
Cc1ccc(NC(=O)CN(C)C(=O)c2ccc(NS(=O)(=O)c3ccc4[nH]c(=O)[nH]c4c3)cc2)cc1,-7.2,/,/,/,/,/,/,/
Oc1ccc(Nc2nc(N3CCCC3)c3ccccc3n2)cc1,-8.8,-11.8,-3.4,30.8*,-2.3,-4.1,-3.4,49.2*
CNS(=O)(=O)c1ccc(CNC[C@H]2O[C@@H](n3ccc(N)nc3=O)[C@H](O)[C@@H]2O)cc1,4.0,/,/,/,/,/,/,/
CC(COc1ccc(C#N)cc1)CN1CCC(C(O)(c2ccccc2)c2ccccc2)CC1 (stereo not given),-19.1,/,/,/,/,/,/,/
COc1ccc(C(=O)Nc2ccc(N3CCN(C)CC3)cc2)cc1OC,4.5,4.9,-5.4,24.0*,-3.0,2.6,-6.0,38.6*
CCN(CCC(=O)Nc1cc(OC)ccc1OC)Cc1ccccc1,8.7,/,/,/,/,/,/,/
CC(C)(C)c1ccc(C(=O)Nc2cc(Cl)c(F)cc2C(=O)O)cc1,-7.0,/,/,/,/,/,/,/
CCN(CC)c1ccc(C=Nn2c(C)nnc2C)cc1,10.5,/,/,/,/,/,/,/
Cc1nn2c(N3CCN(CCO)CC3)c3c(nc2c1-c1ccccc1)CCCC3,-5.6,-3.4,-3.5,37.4*,-3.5,-3.7,-6.7,59.5*
CN(C)C(=O)C(NC(=O)c1ccccc1)=C(Cl)Cl,3.6,0.7,-3.6,0.5,/,/,/,/
Cc1cc(=S)c2ccccc2[nH]1,-8.6,8.3,-2.1,60.3*,-3.4,2.3,-5.9,57.4*
CC(=O)Nc1ccc(-c2ccnc3c2CC(C(=O)NCc2cccc(Cl)c2)O3)cc1 (stereo not given),-14.8,/,/,/,/,/,/,/
O=C(O)C(NC(=O)c1ccccc1)=C(Cl)Cl,4.2,-10.5,-3.6,23.1*,-2.7,44.1*,-5.2,24.7*
Cc1ccc(NC=C(S(=O)(=O)c2ccccc2)S(=O)(=O)c2ccccc2)c(C)c1,3.8,-0.9,-1.7,-0.1,/,/,/,/
SMILES,sPLA2-III inh,M18AAP inhibitor,IMP-1 inh-1,VIM-2 inhibitor,IMP-1 inh-2,VIM-2 FRET inh,TEM-1 inh,VIM-2 inh conf
COc1ccc(S[C@]2(C(=O)N3CCCC3)CC(=O)N(c3ccccc3OC)[C@@H]2c2ccc(OC)cc2)cc1,-9.8,/,/,/,/,/,/,/
CC(=O)Nc1ccc2sc(C)nc2c1,0.9,2.9,-0.4,1.7,/,/,/,/
Cc1c(C)c2c(OCC(=O)NCc3ccncc3)cc3c(c2oc1=O)CCC(C)(C)O3,9.8,-1.1,-1.8,30.9*,-2.3,-4.6,-6.2,40.9*
CCc1nc(Nc2ccncc2)c2oc3ccccc3c2n1,4.5,-6.8,1.1,44.1*,-2.7,2.1,-5.9,54.1*
O=C(c1cc(Cl)cc(Cl)c1)N1CC[C@H]2[C@H](CCCN2Cc2cc(F)cc(F)c2)C1,2.6,/,/,/,/,/,/,/
COc1ccc(-c2cc(C(F)(F)F)nc(N3CCN(C)CC3)n2)cc1OC,-8.9,-24.7,0.0,18.0*,-1.5,0.6,-5.9,30.1*
CCN1CCN(c2cc(N3CCN(C(=O)c4ccco4)CC3)c3c4c(onc24)-c2ccccc2C3=O)CC1,/,22.0,0.7,23.3*,-2.5,-13.3,-10.1,20.8*
COC(=O)[C@]1(C#N)CC(=O)N(c2ccccc2)[C@@H]1c1ccccc1,-0.9,/,/,/,/,/,/,/
Cc1sc2ncnc(NCCCn3ccnc3)c2c1C,7.7,3.3,-3.5,20.7*,-3.9,-3.8,-7.3,34.3*
CCCCN(CC)CCCNC(=O)c1cc2c(-c3ccc(OC)c(OC)c3)nn(C)c2s1,-12.0,-9.4,-3.7,12.7*,-2.6,0.7,-5.0,24.3*
CCN1CCN(c2ncc(C(=O)Nc3ccccc3C(=O)OC)c3ccccc23)CC1,-20.2,-6.0,-2.0,18.2*,-3.6,3.1,-5.5,30.5*
Cc1c[nH]c2cccc(-c3ccc(Cl)cc3Cl)c12,-38.8,/,/,/,/,/,/,/
COc1ccccc1-n1cc(-c2ccc(C)cc2)[nH]c1=S,18.3,5.9,-4.0,-5.0,/,/,/,/
O=C(CSc1nnc(NC(=O)c2ccccc2F)s1)NCC1CCCO1 (stereo not given),-3.1,1.8,-1.9,15.0*,-3.1,28.2*,-6.8,17.4*
S=c1[nH]nc(C2CC2)n1Cc1ccccc1,5.3,14.6,-3.7,47.5*,-3.4,75.0*,-6.7,61.5*
CCN(CC)CCCNc1nc2cc(OC)c(OC)cc2c2nc(-c3cccnc3)nn12,1.6,2.1,0.8,22.3*,-1.8,-2.9,-6.2,42.4*
Cc1nc(N2CCN(C(=O)C3CCCCC3)CC2)c2c3c(sc2n1)CCCC3,3.3,/,/,/,/,/,/,/
Cc1c(C)c2c(OCC(=O)N3CCC[C@H]3C(=O)O)cc3c(c2oc1=O)CCC(C)(C)O3,7.4,3.5,-3.1,69.9*,-3.6,85.3*,-6.0,72.4*
CN1CCN(c2ccc(NC(=O)COc3cccc4ccccc34)cc2)CC1,-9.0,-5.2,-2.7,27.8*,-2.6,-4.6,-4.1,33.4*
COc1ccc(S(=O)(=O)N2CCOC23CCN(S(=O)(=O)c2c(C)cc(C)cc2C)CC3)cc1,-7.0,/,/,/,/,/,/,/
CCOC(=O)c1c(-c2cccs2)csc1NC(=O)CC(C)C,-1.8,-2.7,-6.9,-0.5,/,/,/,/
CN(C1=NS(=O)(=O)c2ccccc21)c1ccc(OC(=O)c2ccccc2F)cc1,10.6,/,/,/,/,/,/,/
CC1(C)Cc2c(oc3ncn4ncnc4c23)CO1,2.0,-11.0,-1.7,-0.7,/,/,/,/
